# Results gathered from unrelated publications.
# Compare with care: the assays were run in different laboratories.
# Target: Serine/threonine-protein kinase RIO1 (RIOK1, Homo sapiens, UniProt Q9BRS2)
# Residues used in one study (Q9BRS2 1-568): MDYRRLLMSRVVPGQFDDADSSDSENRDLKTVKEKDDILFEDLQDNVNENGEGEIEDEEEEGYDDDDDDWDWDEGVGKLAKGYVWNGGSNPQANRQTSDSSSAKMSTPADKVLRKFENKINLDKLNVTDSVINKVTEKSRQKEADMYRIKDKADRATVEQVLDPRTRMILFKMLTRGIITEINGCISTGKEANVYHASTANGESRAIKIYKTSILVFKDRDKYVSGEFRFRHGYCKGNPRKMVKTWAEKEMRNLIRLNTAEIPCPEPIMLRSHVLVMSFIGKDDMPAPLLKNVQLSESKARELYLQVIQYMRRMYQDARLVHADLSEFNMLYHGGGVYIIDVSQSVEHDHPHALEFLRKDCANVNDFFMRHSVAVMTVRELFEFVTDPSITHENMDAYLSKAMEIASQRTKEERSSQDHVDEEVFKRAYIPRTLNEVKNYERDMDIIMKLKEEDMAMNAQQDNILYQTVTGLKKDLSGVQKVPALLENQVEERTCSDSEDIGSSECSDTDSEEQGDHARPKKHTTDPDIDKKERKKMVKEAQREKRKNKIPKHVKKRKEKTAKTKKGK
Structure (SMILES),observed,technique,concentration,remaining binding [%]
C[C@@H](c1ccc(-n2cnc3c(N)ncnc32)cc1)N1CCc2nn(C)c(Cc3ccccc3)c2C1=O,binding,competition with immobilised ligand,0.1 µM,69
F[C@@H]1CCN(c2nccc(-c3cnn4ncccc34)n2)C1,binding,,1 µM,93
O=S(=O)(NC1CCC(c2cc(F)ccc2F)(S(=O)(=O)c2ccc(Cl)cc2)CC1)C(F)(F)F (stereo not shown),cell-free assay,competition with immobilised ligand,1 µM,98
CNC(=O)[C@@H]1CC[C@@H](n2c(-c3ccc4cnccc4c3)nc3ccc(C(=O)NCc4cccc(C(N)=O)c4)cc32)C1,binding,competition with immobilised ligand,1 µM,100
O=C(c1ccc(Nc2ncc(Cl)c(-c3cc4ccccc4s3)n2)cc1)N1CCC(N2CCCC2)CC1,binding,competition with immobilised ligand,1 µM,0
COc1cnc(Nc2cccc(S(N)(=O)=O)c2)nc1N1CCN(c2ccccc2)C(=O)C1,binding,competition with immobilised ligand,1 µM,49
CN(C)C(=O)Cn1cc(-c2nc(C3(c4ccc(-c5cnc(N)nc5)cc4)CC3)no2)cn1,cell-free assay,competition with immobilised ligand,1 µM,100
CN(C)c1nccc(-c2cnc3ncccn23)n1,binding,,1 µM,100
O=C(c1ccc(Nc2ncc(Cl)c(-c3ccc(Cl)s3)n2)cc1)N1CCC(N2CCCC2)CC1,binding,competition with immobilised ligand,1 µM,0
C[C@@H]1CCN(c2nccc(-c3cnn4ncccc34)n2)C1,binding,,1 µM,75
CCCOc1ccc([C@@H]2[C@@H](C(=O)O)[C@H](c3ccc4c(c3)OCO4)CN2CC(=O)Nc2c(CC)cccc2CC)cc1,cell-free assay,competition with immobilised ligand,1 µM,100
Cc1cnc(Nc2ccc(C(=O)N3CCC(N4CCCC4)CC3)cc2)nc1-c1cc2ccccc2s1,binding,competition with immobilised ligand,1 µM,0
C[C@@H]1CN(c2cc(-c3n[nH]c4ccc(OC5(C)CC5)cc34)ncn2)C[C@H](C)O1,cell-free assay,competition with immobilised ligand,0.1 µM,100
CCN1CCN(Cc2ccc(C(=O)Nc3ccc(C)c(Oc4ccc5c(c4)CC(=O)N5)c3)cc2C(F)(F)F)CC1,binding,competition with immobilised ligand,1 µM,90
Cc1cnn2ncc(-c3ccnc(N(C)C)n3)c2c1,binding,,1 µM,98
COc1ccc2c(c1)O[C@@H](c1ccc(OC)c(OC)c1)C[C@H]2NC(=O)C1(c2ccc3c(c2)OC(F)(F)O3)CC1,cell-free assay,competition with immobilised ligand,1 µM,100
c1cnn2ncc(-c3ccnc(N4CCC45COC5)n3)c2c1,binding,,1 µM,36
c1cncc(-c2cccc(Nc3nccc(NC4CCCCC4)n3)c2)c1,binding,competition with immobilised ligand,10 µM,26
COc1ccnn2ncc(-c3ccnc(N(C)C)n3)c12,binding,,1 µM,100
O=C(NCC1CCOCC1)c1n[nH]cc1NC(=O)c1c(F)cccc1F,binding,competition with immobilised ligand,1 µM,88
CNCc1ccccc1-c1csc([C@H](C)Nc2nc(C)nc3cc(OC)c(OC)cc23)c1,cell-free assay,competition with immobilised ligand,1 µM,96
CN(C)c1nccc(-c2cnn3ncccc23)n1,binding,,1 µM,100
